Reference: PMC8822587 (ACS infectious diseases, 2021)
Like-named read-outs stand apart in the source and are kept apart here. Non-standard residues stand in square brackets, D forms with d. Residues, ends and D or L forms follow the SMILES beside them. ξ: configuration not given here. Aoe = N[C@@H](CCCCCC(=O)[C@@H]1CO1)C(=O)O; Aoe(9ξ) = N[C@@H](CCCCCC(=O)C1CO1)C(=O)O; Pip = O=C(O)[C@@H]1CCCCN1

What was measured:
P. falciparum strain Dd2 = test: SYBR Green I fluorescence antiplasmodial assay, Dd2; format: cell-based, Plasmodium falciparum
[1] = test system: HepG2 hepatocarcinoma cells; test: MTS human cell cytotoxicity assay; format: cell-based; settings: for EC50: read-out: HepG2 EC50
[2] = test system: acetyl-histone H4 in 3D7 parasite culture; test: Immunoblot of histone H4 hyperacetylation; format: cell-based, Plasmodium falciparum; settings: 3D7 trophozoites, 5× EC50, 4 h, versus DMSO
recombinant PfHDAC1 = target: T1, recombinant PfHDAC1 (Plasmodium falciparum, UniProt Q7K6A1); test: biochemical
T1 sequence (Q7K6A1 1-449): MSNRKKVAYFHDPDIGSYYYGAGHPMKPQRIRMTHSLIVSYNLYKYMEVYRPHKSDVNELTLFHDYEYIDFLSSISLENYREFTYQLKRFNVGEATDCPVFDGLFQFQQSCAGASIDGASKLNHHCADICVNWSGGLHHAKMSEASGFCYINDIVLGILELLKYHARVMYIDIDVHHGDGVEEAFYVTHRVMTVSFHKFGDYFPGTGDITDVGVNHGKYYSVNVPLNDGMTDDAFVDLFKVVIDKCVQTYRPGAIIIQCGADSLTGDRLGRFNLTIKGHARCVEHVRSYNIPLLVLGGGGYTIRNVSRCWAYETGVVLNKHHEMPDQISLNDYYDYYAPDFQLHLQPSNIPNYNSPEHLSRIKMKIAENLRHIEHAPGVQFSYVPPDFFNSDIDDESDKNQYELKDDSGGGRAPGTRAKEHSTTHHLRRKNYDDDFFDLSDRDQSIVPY

P. falciparum 3D7 = settings: read-out: P. falciparum 3D7 EC50; literature values; cited from earlier work
[3] = test system: synchronous Dd2 parasites; test: Stage specific inhibition assay; format: cell-based, Plasmodium falciparum; settings: 5 × EC50, synchronous Dd2
Outline: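 Stage development assessed by Giemsa smears at every condition and time point, plus flow cytometry. Flow samples fixed in 4% paraformaldehyde for 30 min at 37°C, washed 3x in PBS, held at 4°C, then resuspended in 0.25% Triton X-100 and shaken at 500 RPM for 10 min. Parasites gated against an uninfected RBC control; treated-culture histograms overlaid on vehicle-treated culture.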

[4] = test system: histone H4 acetylation in Plasmodium culture; test: Immunofluorescence assay with anti-acetyl histone H4; format: cell-based, Plasmodium falciparum; settings: synchronous cultures, 5x EC50
[5] = test system: asynchronous P. falciparum Dd2 parasites; test: Rate of killing assay with compound wash-off; format: cell-based, Plasmodium falciparum; settings: 10 × EC50, exposure 24 or 48 h, then wash-off
[6] = 48 h treatment, MTS, mean of triplicate ± SE/SEM
[7] = read-out: PfHDAC1 IC50, recombinant enzyme, 2 h at 37°C, mean of duplicate ± SEM

For `CC1(C)NC(=O)[C@H](CCCCCC(=O)[C@H]2CO2)NC(=O)[C@H]2CCCN2C(=O)[C@H](Cc2ccccc2)NC1=O` [Compound 1, chlamydocin], the EC50 (P. falciparum strain Dd2; Plasmodium falciparum, DD2, 72 h, read-out: Dd2 EC50) was 0.031 ± 0.007 µM, the “Selectivity Index (SI)” value ([1]; HepG2 EC50 / average of Dd2 EC50 and 3D7 EC50) was 17 and the EC50 ([1]; Homo sapiens, HepG2, 48 h) was 0.53 ± 0.007 µM.

For `C[C@@H]1NC(=O)[C@H](CCCCCC(=O)[C@@H]2CO2)NC(=O)[C@H]2CCCN2C(=O)[C@H](Cc2ccccc2)NC1=O` [Compound 2, 1-alaninechlamydocin] (cyclo(AF[dP][Aoe])), the EC50 [1, 6] was 0.038 ± 0.006 µM and the “histone H4 acetylation (Western blot)” value [2] was “hyperacetylation”.

For `CC(C)C[C@@H]1NC(=O)[C@@H](Cc2ccccc2)NC(=O)[C@H](CCCCCC(=O)C2CO2)NC(=O)[C@@H]2CCCCN2C1=O` (some centres unmarked) [Compound 11, WF-3161] (cyclo(L[Pip][Aoe(9ξ)][dF])), the IC50 (recombinant PfHDAC1; [7]) was 0.002 ± 0.002 µM and the EC50 [1, 6] was 22 ± 0.9 µM.

In the case of `C[C@@H]1NC(=O)[C@H]2CCCN2C(=O)[C@H](CCCCCC(=O)[C@@H]2CO2)NC(=O)[C@@H](C)NC1=O` [HC toxin], the EC50 (P. falciparum 3D7) is given as 0.029 ± 0.002 µM.

With `O=C(CCCCCCC(=O)Nc1ccccc1)NO` [SAHA, suberanilohydroxamic acid] the IC50 (recombinant PfHDAC1) was 0.092 ± 0.02 µM, the “effect of treatment at 6 HPI” value [3] was “resemble late trophozoite” and the “effect of treatment at 42 HPI” value [3] was “partially inhibited at schizogony”. For the same compound, the “histone H4 acetylation (immunofluorescence)” value [4] was “noticeable increase in histone H4 acetylation” and the “histone H4 acetylation (Western blot)” value [2] was “hyperacetylation”.

For Deoxy-WF 20782B [Compound 5], the “fold increase in EC50 compared with epoxide or alcohol R1 analogs” value (P. falciparum strain Dd2; ethyl analog versus analogs with epoxide or alcohol at R1) was 2–6 fold and the EC50 [1, 6] was 0.88 ± 0.05 µM.

With FR235222 [Compound 3] the EC50 [1, 6] was 0.26 ± 0.06 µM and the killing profile [5] was “plasmodistatic”.

For NA 1309 [Compound 7], the IC50 (recombinant PfHDAC1; [7]) was 6.3 ± 0.8 µM and the EC50 [1, 6] was over 25 µM.

WF 27082F [Compound 4] showed an EC50 [1, 6] of 0.15 ± 0.04 µM.
